ChEMBL document CHEMBL1255381, “Golgicide A reveals essential roles for GBF1 in Golgi assembly and function” (Nat Chem Biol, 2009)
The source made the active and inactive calls. The calls are words filed in the database; no cut-off is given here.

Assays:
Vero [1] = assay: Inhibition of GBF1 M832L mutant in african green monkey Vero cells assessed as effect on GM130 localization from golgi at 100 uM by immunofluorescence method; type: cell-based; conditions: Chlorocebus sabaeus
Vero [2] = assay: Inhibition of GBF1 in african green monkey Vero cells assessed as inhibition of StxB-SS retrogade transport from endosomes to TGN at 10 uM by immunofluorescence method; type: cell-based; conditions: Chlorocebus sabaeus
Vero [3] = assay: Inhibition of GBF1 in african green monkey Vero cells assessed as induction of betaCOP dispersal from golgi membranes at 10 uM after 5 mins by immunofluorescence method; type: cell-based; conditions: Chlorocebus sabaeus
Vero [4] = assay: Inhibition of GBF1-M832L mutant in african green monkey Vero cells assessed as Arf1 activation at 10 uM after 1 hr; type: cell-based; conditions: Chlorocebus sabaeus
Vero [5] = assay: Inhibition of GBF1 in african green monkey Vero cells assessed as rapid GGA3 dispersal from trans golgi network at 10 uM after 5 mins by immunofluorescence method; type: cell-based; conditions: Chlorocebus sabaeus
Vero [6] = assay: Inhibition of GBF1-M832L mutant mediated NPY-GFP secretion in african green monkey Vero cells at 10 uM by immunofluorescence method; type: cell-based; conditions: Chlorocebus sabaeus
Vero [7] = assay: Inhibition of GBF1 K844A mutant in african green monkey Vero cells mutant assessed as effect on change in golgi morphology at 10 uM after 1 hr by immunofluorescence method; type: cell-based; conditions: Chlorocebus sabaeus
How it was run: (§1)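 Vero cells transiently transfected (Lipofectamine 2000) with HA-tagged GBF1 wild type or R843A, K844A, Q845A or N846A mutant; after 36 h exposed 60 min to compound 10 μM, fixed, stained anti-HA and anti-giantin; Golgi morphology scored in expressing cells.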

Vero [8] = assay: Inhibition of GBF1 in african green monkey Vero cells assessed as punctate and diffuse distribution of medial-Golgi marker giantin […] at 10 uM after 1 hr by immunofluorescence method; type: cell-based; conditions: Chlorocebus sabaeus
Vero [9] = assay: Inhibition of GBF1 in african green monkey Vero cells assessed as colocalization of tsVSVG-GFP with […] at 10 uM by immunofluorescence method; type: cell-based; conditions: Chlorocebus sabaeus
Vero [10] = assay: Inhibition of GBF1 in african green monkey Vero cells assessed as rapid AP-1 dispersal from golgi membranes at 10 uM after 5 mins by immunofluorescence method; type: cell-based; conditions: Chlorocebus sabaeus
Vero [11] = assay: Effect on BIG1 distribution from golgi in african green monkey Vero cells by immunofluorescence method; type: functional, cell-based; conditions: Chlorocebus sabaeus
Vero [12] = assay: Effect on depolymerization of actin microfilaments in african green monkey Vero cells at 10 uM after 30 mins by immunofluorescence method; type: functional, cell-based; conditions: Chlorocebus sabaeus
How it was run: (§2)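 Vero cells (DMEM, 10% FCS, 1% nonessential amino acids, 37°C, 5% CO2) exposed 30 min at 37°C to compound, DMSO, nocodazole or cytochalasin B; fixed and immunostained for microtubules or actin; scored by immunofluorescence microscopy.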

Vero [13] = assay: Effect on disruption of microtubules in african green monkey Vero cells at 10 uM after 30 mins by immunofluorescence method; type: functional, cell-based; conditions: Chlorocebus sabaeus; how it was run: as §2
Vero [14] = assay: Inhibition of GBF1 mediated NPY-GFP secretion in african green monkey Vero cells at 10 uM by immunofluorescence method; type: cell-based; conditions: Chlorocebus sabaeus
Vero [15] = assay: Inhibition of Arf1 in african green monkey Vero cells assessed as decrease in Arf1-GTP levels at 10 ug/ml after 1 hr; type: cell-based; conditions: Chlorocebus sabaeus
How it was run: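 Vero cells transduced with adenoviral Arf1-V5, alone or with GBF1-ML-HA; next day reseeded, then 45 min at 37°C with medium, BFA 10 µg/ml or compound 10 μM. Lysates pulled down with GGA3 VHS-GAT-GST on glutathione agarose, 30 min 4°C; Arf1-GTP by anti-V5 Western, band densitometry, duplicate experiments averaged.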

Vero [16] = assay: Inhibition of Arf1 in african green monkey Vero cells assessed as punctate and diffuse distribution of medial-Golgi marker giantin at 10 ug/ml after 1 hr by immunofluorescence method; type: cell-based; conditions: Chlorocebus sabaeus
Vero [17] = assay: Inhibition of GBF1 in african green monkey Vero cells assessed as colocalization with ERGIC-53 marker in ER-golgi intermediate compartment by immunofluorescence method; type: cell-based; conditions: Chlorocebus sabaeus
Vero [18] = assay: Inhibition of GBF1 M832L mutant in african green monkey Vero cells assessed as effect on betaCOP localization from golgi at 100 uM by immunofluorescence method; type: cell-based; conditions: Chlorocebus sabaeus
Vero [19] = assay: Inhibition of GBF1 in african green monkey Vero cells assessed as tsVSVG-GFP transport to plasma membrane at 10 uM by immunofluorescence method; type: cell-based; conditions: Chlorocebus sabaeus
How it was run: (§3)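 Vero cells co-transfected with tsVSVG-GFP (ts045) and optionally GBF1-HA WT or M832L; held 12-16 h at 42°C for ER arrest, then cycloheximide 100 µg/ml plus compound 10 µM or BFA 10 µg/ml, shifted to 32°C for various times (up to 4 h); fixed, anti-HA stained, transport imaged.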

Vero [20] = assay: Inhibition of GBF1-M832L mutant in african green monkey Vero cells assessed as tsVSVG-GFP transport to plasma membrane at 10 uM by immunofluorescence method; type: cell-based; conditions: Chlorocebus sabaeus; how it was run: as §3
Vero [21] = assay: Inhibition of GBF1 M832L mutant in african green monkey Vero cells assessed as effect on TGN46 localization from golgi at 100 uM by immunofluorescence method; type: cell-based; conditions: Chlorocebus sabaeus
Vero [22] = assay: Inhibition of GBF1 R843A mutant in african green monkey Vero cells mutant assessed as effect on change in golgi morphology at 10 uM after 1 hr by immunofluorescence method; type: cell-based; conditions: Chlorocebus sabaeus; how it was run: as §1
Vero [23] = assay: Inhibition of GBF1 in african green monkey Vero cells assessed as rapid COPI redistribution from golgi at 10 uM after 5 mins by immunofluorescence method; type: cell-based; conditions: Chlorocebus sabaeus
MDCK [24] = assay: Effect on golgi morphology in MDCK cells at 10 uM after 1 hr by immunofluorescence method; type: functional, cell-based; conditions: Canis lupus familiaris
How it was run: (§4)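 MDCK cells (EMEM, 10% FCS) and Vero cells, untreated or given compound 10 μM for 1 h; fixed and immunostained for βCOP and Golgi markers; distribution compared by immunofluorescence.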

Vero [25] = assay: Inhibition of Arf1 in african green monkey Vero cells assessed as inhibition of StxB-SS retrogade transport from endosomes to TGN at 10 ug/ml by immunofluorescence method; type: cell-based; conditions: Chlorocebus sabaeus
MDCK [26] = assay: Induction of betaCOP distribution from golgi membranes in MDCK cells at 10 uM after 1 hr by immunofluorescence method; type: functional, cell-based; conditions: Canis lupus familiaris; how it was run: as §4
Vero [27] = assay: Inhibition of GBF1 N846A mutant in african green monkey Vero cells mutant assessed as effect on change in golgi morphology at 10 uM after 1 hr by immunofluorescence method; type: cell-based; conditions: Chlorocebus sabaeus; how it was run: as §1
Vero [28] = assay: Inhibition of GBF1 in african green monkey Vero cells overexpressing BIG1 assessed as punctate and diffuse distribution of medial-Golgi marker giantin from golgi at 10 uM after 1 hr by immunofluorescence method; type: cell-based; conditions: Chlorocebus sabaeus
Vero [29] = assay: Inhibition of GBF1 M832L in african green monkey Vero cells assessed as inhibition of StxB-SS retrogade transport from endosomes to TGN at 10 uM by immunofluorescence method; type: cell-based; conditions: Chlorocebus sabaeus
Vero [30] = assay: Inhibition of GBF1-M832L mutant in african green monkey Vero cells assessed as colocalization of tsVSVG-GFP with […] at 10 uM by immunofluorescence method; type: cell-based; conditions: Chlorocebus sabaeus
Vero [31] = assay: Effect on transit of transferrin through endocytic and recycling pathway in african green monkey Vero cells at 10 uM after 1 hr by immunofluorescence method; type: functional, cell-based; conditions: Chlorocebus sabaeus
Vero [32] = assay: Effect on BIG2 distribution from golgi in african green monkey Vero cells by immunofluorescence method; type: functional, cell-based; conditions: Chlorocebus sabaeus
Vero [33] = assay: Induction of GBF1 in african green monkey Vero cells assessed as punctate and diffuse distribution of cis-Golgi marker GM130 from TGN at 10 uM after 1 hr by immunofluorescence method; type: cell-based; conditions: Chlorocebus sabaeus
Vero [34] = assay: Inhibition of GBF1 in african green monkey Vero cells assessed as giantin positive punctate structures in contact with Sec31-positive ER exit site at 10 uM after 1 hr by immunofluorescence method; type: cell-based; conditions: Chlorocebus sabaeus
How it was run: (§5)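 Vero cells given BFA 10 μg/ml or compound 10 μM for 60 min, fixed, co-stained for giantin and ER exit site marker Sec31; giantin puncta relative to ERES scored by immunofluorescence.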

Vero [35] = assay: Inhibition of GBF1 Q845A mutant in african green monkey Vero cells mutant assessed as effect on change in golgi morphology at 10 uM after 1 hr by immunofluorescence method; type: cell-based; conditions: Chlorocebus sabaeus; how it was run: as §1
Vero [36] = assay: cells; type: functional, cell-based; conditions: Chlorocebus sabaeus, 0.5 h
Vero [37] = assay: Inhibition of GBF1 in african green monkey Vero cells overexpressing BIG1 assessed as distribution of trans-Golgi marker TGN46 from TGN at 10 uM after 1 hr by immunofluorescence method; type: cell-based; conditions: Chlorocebus sabaeus
Vero [38] = assay: Inhibition of GBF1 in african green monkey Vero cells assessed as Arf1 activation at 10 uM after 1 hr; type: cell-based; conditions: Chlorocebus sabaeus
Vero [39] = assay: Inhibition of Arf1 in african green monkey Vero cells assessed as giantin positive punctate structures in contact with Sec31-positive ER exit site at 10 ug/ml after 1 hr by immunofluorescence method; type: cell-based; conditions: Chlorocebus sabaeus; how it was run: as §5

## Fc1cc(F)c2c(c1)[C@H]1C=CC[C@H]1C(c1cccnc1)N2 (some centres undefined) [GOLGICIDE A]
Vero [1]
  inhibition: inactive
Vero [2]
  inhibition: Active
Vero [3]
  inhibition: Active
Vero [4]
  inhibition: inactive
Vero [5]
  inhibition: inactive
Vero [6]
  inhibition: inactive
Vero [7]
  inhibition: inactive
Vero [8]
  inhibition: Active
Vero [9]
  inhibition: Active
Vero [10]
  inhibition: inactive
Vero [11]
  Activity: inactive
Vero [12]
  Activity: inactive
Vero [13]
  Activity: inactive
Vero [14]
  inhibition: Active
Vero [15]
  inhibition: 75%
Vero [16]
  inhibition: Active
Vero [17]
  inhibition: Active
Vero [18]
  inhibition: inactive
Vero [19]
  inhibition: Active
Vero [20]
  inhibition: inactive
Vero [21]
  inhibition: inactive
Vero [22]
  inhibition: inactive
Vero [23]
  inhibition: Active
MDCK [24]
  Activity: inactive
Vero [25]
  inhibition: Active
MDCK [26]
  Activity: inactive
Vero [27]
  inhibition: inactive
Vero [28]
  inhibition: inactive
Vero [29]
  inhibition: Active
Vero [30]
  inhibition: inactive
Vero [31]
  Activity: inactive
Vero [32]
  Activity: inactive
Vero [33]
  Activity: Active
Vero [34]
  inhibition: Active
Vero [35]
  inhibition: inactive
Vero [36]
  IC50: 3.3 µM
Vero [37]
  inhibition: inactive
Vero [38]
  inhibition: 34%
Vero [39]
  inhibition: Active
